Values joined by “and” are separate entries in the source; they are usually repeats but may differ in a detail not shown here. Equal entries are not always repeated. Where two headings read alike, the source gives them in different places.
Columns and labels:
[1] = DPPH free radical scavenging activity; details: for IC50: read-out: DPPH scavenging IC50
[2] = Superoxide anion scavenging assay; details: for IC50: read-out: superoxide anion scavenging IC50
jack bean urease = jack bean urease (Canavalia ensiformis, UniProt P07374); test: Urease inhibition assay; assay type: biochemical; details: for IC50: 3 experiments
jack bean urease, sequence (P07374 whole entry, looked up): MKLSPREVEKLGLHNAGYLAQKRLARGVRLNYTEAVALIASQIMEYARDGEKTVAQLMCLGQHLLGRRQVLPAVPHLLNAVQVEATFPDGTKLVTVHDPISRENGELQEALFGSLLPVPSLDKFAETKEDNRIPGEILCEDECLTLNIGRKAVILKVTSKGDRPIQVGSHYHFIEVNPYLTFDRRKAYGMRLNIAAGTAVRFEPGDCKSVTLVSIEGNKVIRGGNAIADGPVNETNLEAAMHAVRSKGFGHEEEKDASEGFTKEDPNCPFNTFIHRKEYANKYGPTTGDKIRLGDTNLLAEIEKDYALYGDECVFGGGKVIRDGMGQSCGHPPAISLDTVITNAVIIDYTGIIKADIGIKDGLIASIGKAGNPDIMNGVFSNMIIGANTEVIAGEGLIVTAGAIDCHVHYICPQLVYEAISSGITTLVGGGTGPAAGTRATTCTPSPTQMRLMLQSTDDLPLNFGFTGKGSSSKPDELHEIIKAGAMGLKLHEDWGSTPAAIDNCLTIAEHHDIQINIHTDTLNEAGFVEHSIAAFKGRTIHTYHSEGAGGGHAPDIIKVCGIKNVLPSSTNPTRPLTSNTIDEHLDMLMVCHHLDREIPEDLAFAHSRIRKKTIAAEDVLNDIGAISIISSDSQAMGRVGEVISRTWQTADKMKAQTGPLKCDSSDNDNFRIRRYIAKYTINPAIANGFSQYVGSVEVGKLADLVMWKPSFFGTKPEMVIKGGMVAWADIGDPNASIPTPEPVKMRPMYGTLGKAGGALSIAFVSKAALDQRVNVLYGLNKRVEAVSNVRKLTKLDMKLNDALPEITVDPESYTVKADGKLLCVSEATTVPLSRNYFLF

[3] = target: Bacillus Pasteurii urease (Sporosarcina pasteurii, UniProt P41020); test: Urease inhibition assay; assay type: biochemical; details: 3 experiments
Bacillus Pasteurii urease, sequence (P41020 whole entry): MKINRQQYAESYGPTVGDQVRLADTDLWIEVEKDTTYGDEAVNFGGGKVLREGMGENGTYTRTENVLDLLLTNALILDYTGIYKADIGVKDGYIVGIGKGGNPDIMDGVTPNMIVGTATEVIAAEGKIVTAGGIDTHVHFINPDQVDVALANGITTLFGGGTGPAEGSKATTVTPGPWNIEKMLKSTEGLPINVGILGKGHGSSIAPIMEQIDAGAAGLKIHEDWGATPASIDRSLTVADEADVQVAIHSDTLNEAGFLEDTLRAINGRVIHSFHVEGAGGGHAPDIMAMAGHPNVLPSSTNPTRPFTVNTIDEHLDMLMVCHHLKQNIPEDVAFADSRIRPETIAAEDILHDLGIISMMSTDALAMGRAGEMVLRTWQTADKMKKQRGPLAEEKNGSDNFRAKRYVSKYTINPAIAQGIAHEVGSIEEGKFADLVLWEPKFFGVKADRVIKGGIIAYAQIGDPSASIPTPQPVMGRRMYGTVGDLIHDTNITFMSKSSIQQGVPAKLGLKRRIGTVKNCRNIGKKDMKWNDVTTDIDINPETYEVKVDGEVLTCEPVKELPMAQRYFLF
Bacillus Pasteurii urease, sequence (P41021 whole entry partner): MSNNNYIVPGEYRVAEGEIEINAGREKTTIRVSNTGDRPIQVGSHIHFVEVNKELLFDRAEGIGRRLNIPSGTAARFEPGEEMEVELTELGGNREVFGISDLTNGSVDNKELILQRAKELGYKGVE
Bacillus Pasteurii urease, sequence (P41022 whole entry partner): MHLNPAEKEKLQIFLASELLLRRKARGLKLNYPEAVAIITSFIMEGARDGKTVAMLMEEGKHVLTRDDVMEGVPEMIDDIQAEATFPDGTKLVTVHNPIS

α-Glucosidase = α-Glucosidase (Saccharomyces cerevisiae, UniProt P53341); test: α-Glucosidase inhibition assay; assay type: biochemical
α-Glucosidase, sequence (P53341 whole entry): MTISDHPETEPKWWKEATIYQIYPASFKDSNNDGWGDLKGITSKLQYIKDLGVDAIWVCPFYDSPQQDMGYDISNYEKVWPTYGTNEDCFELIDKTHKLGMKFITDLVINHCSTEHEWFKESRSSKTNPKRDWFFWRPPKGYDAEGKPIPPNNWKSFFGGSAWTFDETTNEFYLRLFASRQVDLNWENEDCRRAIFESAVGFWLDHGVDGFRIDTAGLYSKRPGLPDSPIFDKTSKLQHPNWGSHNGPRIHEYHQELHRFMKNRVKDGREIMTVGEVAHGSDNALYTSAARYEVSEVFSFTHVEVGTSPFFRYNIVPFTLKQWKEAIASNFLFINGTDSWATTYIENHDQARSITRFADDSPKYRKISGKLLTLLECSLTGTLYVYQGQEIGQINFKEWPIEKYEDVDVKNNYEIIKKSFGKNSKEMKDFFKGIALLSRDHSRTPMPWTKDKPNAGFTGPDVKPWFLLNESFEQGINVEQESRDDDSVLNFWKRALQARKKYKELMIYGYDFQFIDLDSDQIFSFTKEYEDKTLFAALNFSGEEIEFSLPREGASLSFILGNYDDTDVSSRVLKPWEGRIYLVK
In short: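 Test compound (200–800 μg/mL) pre-incubated 5 min at 37 °C with 2 % w/v starch (sucrose) solution in 0.2 M Tris buffer, pH 8.0. 5 mM p-nitrophenyl-α-D-glucopyranoside added intermittently, then α-glucosidase (1 U/mL), 40 min at 35 °C. Stopped with […]; absorbance read at 405 nm. % inhibition = (control − sample)/control × 100; samples above 50 % taken to IC50.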

ABTS method = details: for IC50: read-out: ABTS scavenging IC50
[4] = Enzyme (SEM ±) J.B Urease, IC50, mean ± SEM
[5] = Enzyme (SEM ±) B.P Urease, IC50, mean ± SEM

Row | Structure (SMILES) | IC50 [1] | IC50 [2] | Types of inhibition (urease) (jack bean urease) | IC50 (jack bean urease; [4]) [µM] | IC50 [3, 5] [µM] | Type of Inhibition (α-glucosidase and α-amylase) (α-Glucosidase) | IC50 (ABTS method) | DPPH % Scavenging ([1]; 50 μM) | DPPH % Scavenging ([1]; 75 μM) | DPPH % Scavenging ([1]; 100 μM) | superoxide anion % scavenging ([2]; 25 μM) | superoxide anion % scavenging ([2]; 50 μM) | superoxide anion % scavenging ([2]; 75 μM) | superoxide anion % scavenging ([2]; 100 μM) | DPPH % Scavenging ([1]; 25 μM) [%] | ABTS % Scavenging (ABTS method; 10 μM) | ABTS % Scavenging (ABTS method; 20 μM) | ABTS % Scavenging (ABTS method; 30 μM) | ABTS % Scavenging (ABTS method; 40 μM) | ABTS % Scavenging (ABTS method; 50 μM) | also measured
1 | O=C1O[C@H]([C@@H](O)CO)C(O)=C1O [Ascorbic acid, reference compound] | 30.4 µM and 42.2 µM and 45.1 µM and 35 µM | 33.4 µM and 35.4 µM and 39.1 µM and 38 µM |  |  |  |  |  | 70.3 ± 0.01% and 68.2 ± 0.17% and 58.1 ± 0.05% and 69.3 ± 0.41% | 85.3 ± 0.01% and 88.1 ± 0.02% and 79.1 ± 0.12% and 95.3 ± 0.01% | 97.2 ± 0.2% and 94.2 ± 0.5% and 84.2 ± 0.18% and 105.2 ± 0.2% | 39 ± 0.09% and 49 ± 0.05% and 35 ± 0.33% and 25 ± 0.03% | 55 ± 0.05% and 53 ± 0.03% and 57 ± 0.13% and 60 ± 0.07% | 77 ± 0.12% and 75 ± 0.15% and 86 ± 0.53% and 67 ± 0.11% | 90 ± 0.02% and 93 ± 0.01% and 99 ± 0.11% and 82 ± 0.01% |  |  |  |  |  |  | 
2 | Cc1ccc(S(=O)(=O)N(Cc2ccccc2)c2nccs2)cc1 [Compound 19, N-Benzyl-4-methyl-N-(thiazol-2-yl)benzenesulfonamide] | 40.01 ± 0.01 µM | 42 ± 0.15 µM | Competitive | 26.15 ± 0.02 | 29.05 ± 0.01 | Competitive | 37.01 ± 0.04 µM | 65.8 ± 0.03% | 89.6 ± 0.11% | 95.1 ± 0.41% | 32 ± 0.07% | 59 ± 0.25% | 80 ± 0.11% | 88 ± 0.01% | 39.1 ± 0.2 | 18.01 ± 0.09% | 37.05 ± 0.04% | 41.09 ± 0.01% | 69.02 ± 0.03% | 89.03 ± 0.91% | 
3 | COc1ccc(S(=O)(=O)N(Cc2ccccc2)c2nccs2)cc1 [Compound 20, N-Benzyl-4-methoxy-N-(thiazol-2-yl)benzenesulfonamide] | 43.5 ± 0.03 µM | 40 ± 0.06 µM | Competitive | 20.6 ± 0.41 | 22.1 ± 0.35 | Non-competitive | 38.01 ± 0.06 µM | 49.2 ± 0.01% | 56.3 ± 0.83% | 80.2 ± 0.01% | 31 ± 0.02% | 54 ± 0.12% | 79 ± 0.22% | 85 ± 0.25% | 35.2 ± 0.1 | 15.04 ± 0.2% | 22.02 ± 0.05% | 45.08 ± 0.06% | 61.01 ± 0.03% | 82.03 ± 0.07% | 
4 | NC(N)=S [Thiourea, reference compound] |  |  |  |  |  |  |  |  |  |  |  |  |  |  |  |  |  |  |  |  | IC50 (jack bean urease; read-out: Enzyme (SEM ±) J.B Urease, IC50, mean ± SEM): 10.12 ± 0.08 µM; IC50 ([3]; read-out: Enzyme (SEM ±) B.P Urease, IC50, mean ± SEM): 14.08 ± 0.05 µM

Now from value to compound, other results behind:

Row | IC50 [1] | IC50 [2] | Types of inhibition (urease) (jack bean urease) | IC50 (jack bean urease; [4]) [µM] | IC50 [3, 5] [µM] | Type of Inhibition (α-glucosidase and α-amylase) (α-Glucosidase) | IC50 (ABTS method) | Structure (SMILES) | DPPH % Scavenging ([1]; 50 μM) | DPPH % Scavenging ([1]; 75 μM) | DPPH % Scavenging ([1]; 100 μM) | superoxide anion % scavenging ([2]; 25 μM) | superoxide anion % scavenging ([2]; 50 μM) | superoxide anion % scavenging ([2]; 75 μM) | superoxide anion % scavenging ([2]; 100 μM) | DPPH % Scavenging ([1]; 25 μM) [%] | ABTS % Scavenging (ABTS method; 10 μM) | ABTS % Scavenging (ABTS method; 20 μM) | ABTS % Scavenging (ABTS method; 30 μM) | ABTS % Scavenging (ABTS method; 40 μM) | ABTS % Scavenging (ABTS method; 50 μM) | also measured
5 | 47.1 ± 0.08 µM |  | Non-competitive | 48.1 ± 1.19 | 53.32 ± 0.21 | Non-competitive | 29.01 ± 0.14 µM | O=[N+]([O-])c1ccc(S(=O)(=O)N(Cc2ccccc2)c2nccs2)cc1 [Compound 25, N-benzyl-4-nitro-N-(thiazol-2-yl)benzenesulfonamide] | 57.8 ± 0.11% | 71.6 ± 0.03% | 85.1 ± 0.41% |  |  |  |  | 35.2 ± 0.2 | 09.01 ± 0.09% | 28.05 ± 0.04% | 43.09 ± 0.01% | 70.02 ± 0.03% | 81.03 ± 0.91% | inhibition against both enzymes (J.B. and B.P urease), in words (jack bean urease): weak inhibition
6 |  |  |  |  |  |  | 16.4 µM and 19.4 µM and 17.5 µM and 20.3 µM | Cc1c(C)c2c(c(C)c1O)CCC(C)(C(=O)O)O2 (stereo not shown) [Trolox, reference compound] |  |  |  |  |  |  |  |  | 36.08 ± 0.1% and 26.05 ± 0.03% and 35.01 ± 0.3% and 18.08 ± 0.1% | 58.02 ± 0.62% and 55.02 ± 0.12% and 65.2 ± 0.1% and 40.02 ± 0.62% | 67.03 ± 0.02% and 70.03 ± 0.01% and 77.31 ± 0.07% and 55.03 ± 0.02% | 85.01 ± 0.06% and 82.01 ± 0.05% and 89.01 ± 0.5% and 84.01 ± 0.06% | 105.02 ± 0.02% and 109.2 ± 0.22% and 105.12 ± 0.21% and 93.02 ± 0.02% | 

Reference: paper PMC11327602 (Heliyon, 2024)
